According to ChEMBL document CHEMBL4602724, “Validating the 1,2-Difluoro Motif As a Hybrid Bioisostere of CF3 and Et Using Matrix Metalloproteinases As Structural Probes” (J Med Chem, 2020):

Tests used:
[1] = biological target: 72 kDa type IV collagenase (Homo sapiens, UniProt P08253); test: Inhibition of human active MMP2 using (7-methoxycoumarin-4-yl)acetyl-Pro-Leu-Gly-Leu-(3-(2,4-dinitrophenyl)-L-2,3-diamino-propionyl)Ala-Arg-NH2 as substrate preincubated for 30 mins followed by substrate addition and measured for 10 mins by fluorescence assay
Method in brief: (§1)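 Human active enzyme at 2 nM was preincubated with compound (10 pM–1 mM) for 30 min at 37 °C in 50 mM Tris·HCl pH 7.5 with 0.2 M NaCl, 5 mM CaCl2, […] ZnSO4 and 0.05% Brij 35. Substrate was then added and fluorescence (ex 330/em 390 nm) followed at 37 °C. Initial 10-min linear rates were plotted against inhibitor concentration. IC50 is the mean of three experiments.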

Neutrophil collagenase = Neutrophil collagenase (Homo sapiens, UniProt P22894); test: Inhibition of human active MMP8 using (7-methoxycoumarin-4-yl)acetyl-Pro-Leu-Gly-Leu-(3-(2,4-dinitrophenyl)-L-2,3-diamino-propionyl)Ala-Arg-NH2 as substrate preincubated for 30 mins followed by substrate addition and measured for 10 mins by fluorescence assay; method in brief: as §1
[2] = biological target: Matrix metalloproteinase-9 (Homo sapiens, UniProt P14780); test: Inhibition of human active MMP9 using (7-methoxycoumarin-4-yl)acetyl-Pro-Leu-Gly-Leu-(3-(2,4-dinitrophenyl)-L-2,3-diamino-propionyl)Ala-Arg-NH2 as substrate preincubated for 30 mins followed by substrate addition and measured for 10 mins by fluorescence assay; method in brief: as §1
Collagenase 3 = Collagenase 3 (Homo sapiens, UniProt P45452); test: Inhibition of human active MMP13 using (7-methoxycoumarin-4-yl)acetyl-Pro-Leu-Gly-Leu-(3-(2,4-dinitrophenyl)-L-2,3-diamino-propionyl)Ala-Arg-NH2 as substrate preincubated for 30 mins followed by substrate addition and measured for 10 mins by fluorescence assay; method in brief: as §1

Sequence of Matrix metalloproteinase-9 (P14780 whole entry): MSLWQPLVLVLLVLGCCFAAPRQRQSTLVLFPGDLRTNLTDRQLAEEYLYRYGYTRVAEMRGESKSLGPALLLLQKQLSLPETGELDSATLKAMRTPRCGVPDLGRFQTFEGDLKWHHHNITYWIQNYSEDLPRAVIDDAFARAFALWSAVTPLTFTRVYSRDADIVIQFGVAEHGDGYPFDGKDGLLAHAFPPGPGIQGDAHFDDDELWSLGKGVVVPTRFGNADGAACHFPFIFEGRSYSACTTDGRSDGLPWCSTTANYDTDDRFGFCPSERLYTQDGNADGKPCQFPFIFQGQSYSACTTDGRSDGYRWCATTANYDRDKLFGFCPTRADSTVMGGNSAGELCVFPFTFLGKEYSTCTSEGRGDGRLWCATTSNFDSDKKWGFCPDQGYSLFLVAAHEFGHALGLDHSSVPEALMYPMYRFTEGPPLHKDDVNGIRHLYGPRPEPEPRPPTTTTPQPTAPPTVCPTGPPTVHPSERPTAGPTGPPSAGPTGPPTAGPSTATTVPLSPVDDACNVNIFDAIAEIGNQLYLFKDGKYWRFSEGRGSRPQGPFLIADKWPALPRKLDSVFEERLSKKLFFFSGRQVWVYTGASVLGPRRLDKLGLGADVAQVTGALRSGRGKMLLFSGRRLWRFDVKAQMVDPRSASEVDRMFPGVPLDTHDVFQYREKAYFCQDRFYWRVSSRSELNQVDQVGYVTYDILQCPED
Sequence of 72 kDa type IV collagenase (P08253 whole entry): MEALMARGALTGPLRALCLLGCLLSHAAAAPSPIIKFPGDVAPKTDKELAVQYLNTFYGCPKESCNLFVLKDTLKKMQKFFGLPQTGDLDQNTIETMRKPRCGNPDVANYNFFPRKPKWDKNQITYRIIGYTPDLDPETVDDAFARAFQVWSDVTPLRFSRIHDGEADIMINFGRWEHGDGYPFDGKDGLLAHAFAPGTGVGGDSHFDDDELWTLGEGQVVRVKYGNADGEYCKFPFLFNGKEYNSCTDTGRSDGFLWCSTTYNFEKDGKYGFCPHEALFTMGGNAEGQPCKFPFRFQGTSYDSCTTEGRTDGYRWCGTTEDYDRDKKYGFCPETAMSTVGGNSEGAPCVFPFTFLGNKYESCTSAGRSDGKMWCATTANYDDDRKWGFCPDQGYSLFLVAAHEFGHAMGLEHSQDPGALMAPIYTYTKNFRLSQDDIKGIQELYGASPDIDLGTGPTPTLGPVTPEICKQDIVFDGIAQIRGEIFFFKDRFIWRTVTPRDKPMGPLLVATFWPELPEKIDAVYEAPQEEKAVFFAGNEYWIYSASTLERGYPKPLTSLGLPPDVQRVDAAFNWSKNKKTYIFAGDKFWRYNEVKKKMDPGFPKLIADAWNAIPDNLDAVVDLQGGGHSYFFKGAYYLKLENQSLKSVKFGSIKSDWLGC
Sequence of Neutrophil collagenase (P22894 whole entry): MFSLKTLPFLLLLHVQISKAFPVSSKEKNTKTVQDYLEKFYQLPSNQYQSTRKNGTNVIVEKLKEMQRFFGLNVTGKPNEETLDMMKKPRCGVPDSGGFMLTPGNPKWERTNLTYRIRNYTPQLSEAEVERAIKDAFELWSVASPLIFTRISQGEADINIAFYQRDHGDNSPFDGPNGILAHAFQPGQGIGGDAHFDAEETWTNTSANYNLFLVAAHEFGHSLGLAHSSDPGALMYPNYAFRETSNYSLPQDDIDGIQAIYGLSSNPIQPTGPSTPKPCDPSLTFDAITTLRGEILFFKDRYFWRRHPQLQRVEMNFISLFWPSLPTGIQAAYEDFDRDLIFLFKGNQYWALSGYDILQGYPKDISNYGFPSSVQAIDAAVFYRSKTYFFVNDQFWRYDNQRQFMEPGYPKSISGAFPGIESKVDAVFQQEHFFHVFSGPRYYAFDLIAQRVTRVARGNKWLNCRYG

SMILES	IC50 ([1]; read-out: IC50) [nM]	IC50 (Neutrophil collagenase; read-out: IC50) [nM]	IC50 ([2]; read-out: IC50) [nM]	IC50 (Collagenase 3; read-out: IC50) [nM]	IC50 [1]	IC50 (Neutrophil collagenase)	IC50 [2]	IC50 (Collagenase 3)
CCCCCCCCCC1(Cc2ccc(OC)cc2)C(=O)NC(=O)NC1=O	94	84	93	83	–	–	–	–
CCCCCCCCC1(Cc2ccc(OC)cc2)C(=O)NC(=O)NC1=O	42	73	3	94	–	–	–	–
CC(C)CCCCCCCC1(Cc2ccccc2)C(=O)NC(=O)NC1=O	–	–	–	–	Nd(Insoluble)	Nd(Insoluble)	Nd(Insoluble)	Nd(Insoluble)
O=C1NC(=O)C(CCCCCCCC(F)CF)(Cc2ccccc2)C(=O)N1 (stereo not drawn)	320	180	60	163	–	–	–	–
COc1ccc(CC2(CCCCCCCC(F)CF)C(=O)NC(=O)NC2=O)cc1 (racemic)	139	110	26	64	–	–	–	–
COc1ccc(CC2(CCCCCCC(F)CF)C(=O)NC(=O)NC2=O)cc1 (stereo not drawn)	411	165	47	17	–	–	–	–
COc1ccc(CC2(CCCCCCCC(F)(F)F)C(=O)NC(=O)NC2=O)cc1	209	187	62	177	–	–	–	–
CCCCCCCCCC1(Cc2ccccc2)C(=O)NC(=O)NC1=O	210	96	5	180	–	–	–	–
COc1ccc(CC2(CCCCCCCC(C)C)C(=O)NC(=O)NC2=O)cc1	207	281	60	225	–	–	–	–
O=C1NC(=O)C(CCCCCCC(F)CF)(Cc2ccccc2)C(=O)N1 (stereo not drawn)	253	125	123	127	–	–	–	–
CCCCCCCCC1(Cc2ccccc2)C(=O)NC(=O)NC1=O	288	157	22	214	–	–	–	–
O=C1NC(=O)C(CCCCCCCC(F)(F)F)(Cc2ccccc2)C(=O)N1	567	229	52	753	–	–	–	–
